{"source": "PubChem BioAssay", "note": "Calls of active or inactive are those of the source.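 Rule for the calls, unless noted: active = mean duplicate potentiation above the buffer control mean plus 5 SD of buffer wells; inactive = the rest.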"}
{"biological_target": "Potassium voltage-gated channel subfamily KQT member 2 (Rattus norvegicus) (UniProt O88943)", "sequence (O88943 whole entry, looked up)": "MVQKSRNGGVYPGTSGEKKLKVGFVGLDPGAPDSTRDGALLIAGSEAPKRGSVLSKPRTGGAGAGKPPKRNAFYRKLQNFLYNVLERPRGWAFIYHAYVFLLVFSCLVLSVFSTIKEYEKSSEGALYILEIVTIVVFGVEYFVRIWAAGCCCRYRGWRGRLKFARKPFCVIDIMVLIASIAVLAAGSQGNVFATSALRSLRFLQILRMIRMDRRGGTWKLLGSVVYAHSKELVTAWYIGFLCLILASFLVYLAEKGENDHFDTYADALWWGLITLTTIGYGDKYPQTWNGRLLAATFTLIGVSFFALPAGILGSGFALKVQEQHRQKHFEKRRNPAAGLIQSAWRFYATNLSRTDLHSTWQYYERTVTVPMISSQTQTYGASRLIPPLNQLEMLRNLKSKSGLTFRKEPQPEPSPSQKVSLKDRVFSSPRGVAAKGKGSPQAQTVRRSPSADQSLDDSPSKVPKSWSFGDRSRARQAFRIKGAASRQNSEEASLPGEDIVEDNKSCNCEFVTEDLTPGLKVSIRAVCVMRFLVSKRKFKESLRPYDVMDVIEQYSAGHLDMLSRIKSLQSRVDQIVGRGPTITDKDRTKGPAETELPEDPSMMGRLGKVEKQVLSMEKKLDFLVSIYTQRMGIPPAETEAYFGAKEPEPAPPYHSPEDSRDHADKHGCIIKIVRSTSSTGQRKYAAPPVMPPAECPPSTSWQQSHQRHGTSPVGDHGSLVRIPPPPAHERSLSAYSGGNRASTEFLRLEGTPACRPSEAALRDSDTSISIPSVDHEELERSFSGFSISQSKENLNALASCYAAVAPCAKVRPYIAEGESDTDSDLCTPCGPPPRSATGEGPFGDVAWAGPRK", "experiment": "rat KCNQ2 channel potentiation, selectivity assay for KCNQ1 potentiator project, KCNQ2-CHO-K1 cells (AID 493009);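 note: assay conditions were tuned for KCNQ1 rather than KCNQ2 modulators; signal is max minus min fluorescence divided by baseline after thallium stimulus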", "conditions": "FluxOR thallium flux fluorescence, at 10 µM; stronger effect = higher value, scaled: buffer 0, activator control 100"}
{"smiles": "CCOC(=O)c1c(NC(=S)NCc2ccccc2)sc2c1CCN(C(=O)OCC)C2", "outcome": "inactive"}
{"smiles": "C/C(CCc1oc2c(Br)cc(Br)cc2c1-c1ccc(C)o1)=N\\O", "outcome": "inactive"}
{"smiles": "Cc1cc(/C=N/NC(=O)c2cccs2)c(C)n1-c1ccccc1", "outcome": "inactive"}
{"smiles": "CC(=O)NC(CC(=O)O)C(=O)O", "note": "(stereo not given)", "outcome": "inactive"}
{"smiles": "NC(=S)Nc1nc2ccccc2s1", "potentiation": "186% (active)"}
{"smiles": "O=Cc1c(F)cccc1N1CCCC1", "potentiation": "150% (active)"}
{"smiles": "Cc1ccc(C)c2sc(NC(=O)c3nc4ccccc4s3)nc12", "outcome": "inactive"}
{"smiles": "N=C1S/C(=C\\c2ccc(-c3cccc(Cl)c3)o2)C(=O)N1c1nccs1", "outcome": "inactive"}
{"smiles": "CCNC(=S)/N=C(\\N)Nc1nc(C)c2cc(C)ccc2n1", "outcome": "inactive"}
{"smiles": "Cc1ccc2nc(N3CCN(Cc4ccc(F)cc4)C3=O)c(C)cc2c1", "outcome": "inactive"}
{"smiles": "CCCOc1ccc(Cc2nc(N)nc(N)n2)cc1", "outcome": "inactive"}
{"smiles": "c1ccc(-n2cnc3cc(NCc4cccs4)ccc32)cc1", "outcome": "inactive"}
{"smiles": "S=c1[nH]cnc2scc(-c3ccc(Cl)cc3)c12", "potentiation": "191% (active)"}
{"smiles": "COc1ccc(-c2oc3ccccc3c(=O)c2OC(C)=O)cc1", "potentiation": "161% (active)"}
{"smiles": "O=c1[nH]sc2ccccc12", "outcome": "inactive"}
{"smiles": "CCOc1ccc(NC(=O)C2CCN(S(=O)(=O)c3cccnc3)CC2)cc1", "outcome": "inactive"}
{"smiles": "COCCCn1c(=S)[nH]c2sc3c(c2c1=O)CCCC3", "potentiation": "346% (active)"}
{"smiles": "CC(=O)NC(NC(C)=O)c1ccc(N(C)C)cc1", "outcome": "inactive"}
{"smiles": "C=CCn1c(O)c(N=NC(=S)Nc2cccc(OC)c2)c2ccccc21", "potentiation": "271% (active)"}
{"smiles": "O=C(Nc1nnc(-c2ccc3c(c2)CCCC3)o1)c1ccccc1Cl", "potentiation": "267% (active)"}
{"smiles": "CCOC(=O)CSc1nc2ccccc2n2c(C)nnc12", "outcome": "inactive"}
{"smiles": "Cc1sc(-n2c(C)cc(/C=C3\\SC(=S)NC3=O)c2C)c(C#N)c1C", "outcome": "inactive"}
{"smiles": "COc1ccc(CN(C)C(=O)c2cccc(NS(=O)(=O)c3ccccc3)c2)cc1F", "outcome": "inactive"}
{"smiles": "Cc1cnc(NC(=O)c2ccc(-c3nc4ccccc4s3)o2)s1", "outcome": "inactive"}
{"smiles": "OC(CNC1CCCCC1)COCCOc1ccc(Br)cc1", "note": "(stereo not given)", "outcome": "inactive"}
{"smiles": "COc1ccc(CN(C)CC(=O)Nc2ccc(Cl)cc2C(F)(F)F)c(OC)c1", "outcome": "inactive"}
{"smiles": "CCOc1ccc(-c2c(=O)n(O)c3ccccc3[n+]2[O-])cc1", "potentiation": "254% (active)"}
{"smiles": "O=C(CNC(=O)c1ccccc1)NCc1ccc(Cl)cc1", "outcome": "inactive"}
{"smiles": "COc1ccc(CN2C(=O)C(C)S/C2=N/N=C/c2ccco2)cc1", "note": "(stereo not given)", "outcome": "inactive"}
{"smiles": "COc1ccc(-n2nnnc2-c2ccccc2)cc1", "outcome": "inactive"}
{"smiles": "O=C(c1ccc(-c2ccccc2)cc1)N1CCCC1", "potentiation": "233% (active)"}
{"smiles": "CCc1nnc(NC(=O)CSc2n[nH]c(-c3ccccc3O)n2)s1", "outcome": "inactive"}
{"smiles": "COc1cccc(C2=NOC(C(=O)NCc3cccs3)C2)c1", "note": "(stereo not given)", "outcome": "inactive"}
{"smiles": "COc1ccc(NC(=S)NC(=O)c2csnn2)cc1", "potentiation": "282% (active)"}
{"smiles": "Cc1sc2nc(CSc3ccccc3)nc(N3CCN(C)CC3)c2c1C", "outcome": "inactive"}
{"smiles": "CCCc1ccc2oc(C(=O)N(C)CCn3ccnc3C)c(C)c2c1", "outcome": "inactive"}
{"smiles": "CCOC(=O)/C(C)=N/NC(=O)c1cccc([N+](=O)[O-])c1", "potentiation": "206% (active)"}
{"smiles": "Cc1sc(NC(=O)CS(=O)(=O)c2ccccc2)c(C#N)c1C", "outcome": "inactive"}
{"smiles": "O=C(NCCN1CCOCC1)[C@H](Cc1ccccc1)N1C(=O)c2ccccc2C1=O", "potentiation": "155% (active)"}
{"smiles": "CCOC(=O)c1[nH]c(C=O)c(C(=O)OCC)c1C", "outcome": "inactive"}
{"biological_target": "Potassium voltage-gated channel subfamily KQT member 1 (Homo sapiens) (UniProt P51787)", "sequence (P51787 whole entry, looked up)": "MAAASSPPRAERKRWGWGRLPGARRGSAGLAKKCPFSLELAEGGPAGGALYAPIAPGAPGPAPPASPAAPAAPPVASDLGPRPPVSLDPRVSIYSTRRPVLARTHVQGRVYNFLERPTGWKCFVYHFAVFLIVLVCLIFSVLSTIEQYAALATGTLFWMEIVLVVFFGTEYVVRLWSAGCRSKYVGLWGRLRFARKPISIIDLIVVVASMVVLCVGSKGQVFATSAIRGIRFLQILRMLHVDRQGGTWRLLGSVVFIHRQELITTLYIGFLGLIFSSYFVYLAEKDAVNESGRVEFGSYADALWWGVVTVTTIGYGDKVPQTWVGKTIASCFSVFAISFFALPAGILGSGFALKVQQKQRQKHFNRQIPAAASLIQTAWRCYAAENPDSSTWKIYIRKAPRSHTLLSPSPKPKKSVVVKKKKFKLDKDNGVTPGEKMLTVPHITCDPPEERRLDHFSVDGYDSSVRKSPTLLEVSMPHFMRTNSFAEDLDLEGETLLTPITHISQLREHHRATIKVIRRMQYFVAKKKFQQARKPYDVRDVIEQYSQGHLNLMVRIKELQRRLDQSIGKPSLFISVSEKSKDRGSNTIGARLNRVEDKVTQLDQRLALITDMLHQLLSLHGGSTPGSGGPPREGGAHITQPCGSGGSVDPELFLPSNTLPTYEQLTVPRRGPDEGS", "experiment": "KCNQ1 channel current potentiators, confirmation, orthogonal assay for KCNQ1 potentiator project, IonWorks patch clamp, KCNQ1-CHO cells (AID 493184;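 active = current rise at least 3 SD above the untreated control mean in each of two repeat wells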)", "conditions": "automated patch clamp current, at 10 µM; stronger effect = higher value", "outline": "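assay system = KCNQ1-expressing CHO cells | medium = external bath solution at pH 7.4 | probe or stimulus = 2,000 ms depolarization, -90 to +40 mV | compound dosing = 10 µM final, single point | measured by = automated voltage clamp, amphotericin B perforated patch | measure = percent current increase versus pre-compound level | replication = duplicates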"}
{"smiles": "CCOC(=O)c1c(NC(=S)NCc2ccccc2)sc2c1CCN(C(=O)OCC)C2", "outcome": "inactive"}
{"smiles": "C/C(CCc1oc2c(Br)cc(Br)cc2c1-c1ccc(C)o1)=N\\O", "outcome": "inactive"}
{"smiles": "Cc1cc(/C=N/NC(=O)c2cccs2)c(C)n1-c1ccccc1", "outcome": "inactive"}
{"smiles": "CC(=O)NC(CC(=O)O)C(=O)O", "note": "(stereo not given)", "outcome": "inactive"}
{"smiles": "NC(=S)Nc1nc2ccccc2s1", "outcome": "inactive"}
{"smiles": "O=Cc1c(F)cccc1N1CCCC1", "outcome": "inactive"}
{"smiles": "Cc1ccc(C)c2sc(NC(=O)c3nc4ccccc4s3)nc12", "outcome": "inactive"}
{"smiles": "N=C1S/C(=C\\c2ccc(-c3cccc(Cl)c3)o2)C(=O)N1c1nccs1", "outcome": "inactive"}
{"smiles": "CCNC(=S)/N=C(\\N)Nc1nc(C)c2cc(C)ccc2n1", "outcome": "inactive"}
{"smiles": "Cc1ccc2nc(N3CCN(Cc4ccc(F)cc4)C3=O)c(C)cc2c1", "outcome": "inactive"}
{"smiles": "CCCOc1ccc(Cc2nc(N)nc(N)n2)cc1", "outcome": "inactive"}
{"smiles": "c1ccc(-n2cnc3cc(NCc4cccs4)ccc32)cc1", "outcome": "inactive"}
{"smiles": "S=c1[nH]cnc2scc(-c3ccc(Cl)cc3)c12", "outcome": "inactive"}
{"smiles": "COc1ccc(-c2oc3ccccc3c(=O)c2OC(C)=O)cc1", "outcome": "inactive"}
{"smiles": "O=c1[nH]sc2ccccc12", "outcome": "inactive"}
{"smiles": "CCOc1ccc(NC(=O)C2CCN(S(=O)(=O)c3cccnc3)CC2)cc1", "outcome": "inactive"}
{"smiles": "COCCCn1c(=S)[nH]c2sc3c(c2c1=O)CCCC3", "outcome": "inactive"}
{"smiles": "CC(=O)NC(NC(C)=O)c1ccc(N(C)C)cc1", "outcome": "inactive"}
{"smiles": "C=CCn1c(O)c(N=NC(=S)Nc2cccc(OC)c2)c2ccccc21", "outcome": "inactive"}
{"smiles": "O=C(Nc1nnc(-c2ccc3c(c2)CCCC3)o1)c1ccccc1Cl", "outcome": "inactive"}
{"smiles": "CCOC(=O)CSc1nc2ccccc2n2c(C)nnc12", "outcome": "inactive"}
{"smiles": "Cc1sc(-n2c(C)cc(/C=C3\\SC(=S)NC3=O)c2C)c(C#N)c1C", "outcome": "inactive"}
{"smiles": "COc1ccc(CN(C)C(=O)c2cccc(NS(=O)(=O)c3ccccc3)c2)cc1F", "outcome": "inactive"}
{"smiles": "Cc1cnc(NC(=O)c2ccc(-c3nc4ccccc4s3)o2)s1", "outcome": "inactive"}
{"smiles": "OC(CNC1CCCCC1)COCCOc1ccc(Br)cc1", "note": "(stereo not given)", "outcome": "inactive"}
{"smiles": "COc1ccc(CN(C)CC(=O)Nc2ccc(Cl)cc2C(F)(F)F)c(OC)c1", "outcome": "inactive"}
{"smiles": "CCOc1ccc(-c2c(=O)n(O)c3ccccc3[n+]2[O-])cc1", "outcome": "inactive"}
{"smiles": "O=C(CNC(=O)c1ccccc1)NCc1ccc(Cl)cc1", "outcome": "inactive"}
{"smiles": "COc1ccc(CN2C(=O)C(C)S/C2=N/N=C/c2ccco2)cc1", "note": "(stereo not given)", "outcome": "inactive"}
{"smiles": "COc1ccc(-n2nnnc2-c2ccccc2)cc1", "outcome": "inactive"}
{"smiles": "O=C(c1ccc(-c2ccccc2)cc1)N1CCCC1", "outcome": "inactive"}
{"smiles": "CCc1nnc(NC(=O)CSc2n[nH]c(-c3ccccc3O)n2)s1", "outcome": "inactive"}
{"smiles": "COc1cccc(C2=NOC(C(=O)NCc3cccs3)C2)c1", "note": "(stereo not given)", "outcome": "inactive"}
{"smiles": "COc1ccc(NC(=S)NC(=O)c2csnn2)cc1", "outcome": "inactive"}
{"smiles": "Cc1sc2nc(CSc3ccccc3)nc(N3CCN(C)CC3)c2c1C", "outcome": "inactive"}
{"smiles": "CCCc1ccc2oc(C(=O)N(C)CCn3ccnc3C)c(C)c2c1", "outcome": "inactive"}
{"smiles": "CCOC(=O)/C(C)=N/NC(=O)c1cccc([N+](=O)[O-])c1", "outcome": "inactive"}
{"smiles": "Cc1sc(NC(=O)CS(=O)(=O)c2ccccc2)c(C#N)c1C", "outcome": "inactive"}
{"smiles": "O=C(NCCN1CCOCC1)[C@H](Cc1ccccc1)N1C(=O)c2ccccc2C1=O", "outcome": "inactive"}
{"smiles": "CCOC(=O)c1[nH]c(C=O)c(C(=O)OCC)c1C", "outcome": "inactive"}
